Source: ChEMBL document CHEMBL4680191, “Discovery of novel akt1 inhibitor induces autophagy associated death in hepatocellular carcinoma cells” (Eur J Med Chem, 2020)
Calls of active or inactive are those of the source. The calls are words filed in the database; no cut-off is given here.

What was measured:
[1] = biological target: cAMP-dependent protein kinase catalytic subunit alpha (Homo sapiens) (UniProt P17612); test: Inhibition of full length human PKAcalpha assessed as remaining activity at 1 uM using LRRASLG as substrate incubated for 40 mins by scintillation counting method relative to control
Summary of the method: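 Run as an outsourced KinaseProfiler service, with human PKA and Akt1, Akt2 and Akt3 in the same panel. Each compound was tested at a single 1 µM concentration, and the result is reported as kinase activity remaining, as a percentage of control.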

[2] = test system: RAC-beta serine/threonine-protein kinase (Homo sapiens), P31751 [S474D]; test: Inhibition of full length human Akt2 S474D mutant assessed as remaining activity at 1 uM using GRPRTSSFAEGKK as substrate incubated for 40 mins by scintillation counting method relative to control
Sequence of RAC-beta serine/threonine-protein kinase (Homo sapiens), P31751 [S474D] (P31751 whole entry S474D): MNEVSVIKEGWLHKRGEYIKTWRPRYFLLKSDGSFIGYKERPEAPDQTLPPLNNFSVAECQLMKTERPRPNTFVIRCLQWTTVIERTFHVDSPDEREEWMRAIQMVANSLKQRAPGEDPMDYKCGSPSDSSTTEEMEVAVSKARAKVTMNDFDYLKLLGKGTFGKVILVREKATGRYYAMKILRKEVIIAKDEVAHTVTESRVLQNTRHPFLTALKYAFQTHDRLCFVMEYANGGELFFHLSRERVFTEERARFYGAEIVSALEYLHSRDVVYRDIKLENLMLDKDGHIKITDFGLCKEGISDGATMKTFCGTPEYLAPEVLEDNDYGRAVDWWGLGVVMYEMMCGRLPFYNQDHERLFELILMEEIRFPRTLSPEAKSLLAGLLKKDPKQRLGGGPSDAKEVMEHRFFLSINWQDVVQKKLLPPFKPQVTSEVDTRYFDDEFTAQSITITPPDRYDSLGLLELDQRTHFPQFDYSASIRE
Summary of the method: (§1)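 Eurofins KinaseProfiler kinase assay on human Akt1, Akt2 and Akt3. Compounds were tested at 1 µM. Residual kinase activity is reported as % of control.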

[3] = test system: RAC-gamma serine/threonine-protein kinase (Homo sapiens), Q9Y243 [S472D]; test: Inhibition of full length human Akt3 S472D mutant assessed as remaining activity at 1 uM using GRPRTSSFAEGKK as substrate incubated for 40 mins by scintillation counting method relative to control; summary of the method: as §1
Sequence of RAC-gamma serine/threonine-protein kinase (Homo sapiens), Q9Y243 [S472D] (Q9Y243 whole entry S472D): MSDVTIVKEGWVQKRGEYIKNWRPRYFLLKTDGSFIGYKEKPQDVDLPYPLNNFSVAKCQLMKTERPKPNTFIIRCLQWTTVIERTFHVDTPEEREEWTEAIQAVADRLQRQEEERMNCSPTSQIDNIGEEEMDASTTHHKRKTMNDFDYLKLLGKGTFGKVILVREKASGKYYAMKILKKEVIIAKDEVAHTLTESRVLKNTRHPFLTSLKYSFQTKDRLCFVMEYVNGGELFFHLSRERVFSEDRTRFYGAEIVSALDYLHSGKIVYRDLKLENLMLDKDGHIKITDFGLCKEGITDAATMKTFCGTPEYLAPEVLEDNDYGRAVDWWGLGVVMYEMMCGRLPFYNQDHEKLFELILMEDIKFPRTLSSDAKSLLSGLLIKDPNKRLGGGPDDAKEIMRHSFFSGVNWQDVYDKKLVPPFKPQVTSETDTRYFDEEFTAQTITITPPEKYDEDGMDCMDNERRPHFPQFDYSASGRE

Homo sapiens = species: Homo sapiens; test: Inhibition of full length human Akt1 […] mutant assessed as remaining activity at 1 uM using GRPRTSSFAEGKK as substrate incubated for 40 mins by scintillation counting method relative to control; summary of the method: as §1
Huh-7 [4] = test: Cytotoxicity against human Huh-7 cells assessed as reduction in cell viability by MTT assay; format: functional, cell-based
Summary of the method: (§2)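 Hepatoma cells were grown in DMEM with 10% FBS and streptomycin, then treated with compounds. Viability was read by MTT.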

Huh-7 [5] = test: Induction of autophagy flux arrest in human Huh-7 cells assessed as reduction in LC3 by immunofluorescence staining based assay; format: functional, cell-based
Summary of the method: (§3)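 Huh-7 cells with or without 0.2 µM compound were immunofluorescently co-stained for LC3 (autophagosome) and LAMP1 (lysosome). Co-localization was assessed by fluorescence imaging.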

HepG2 = test: Cytotoxicity against human HepG2 cells assessed as reduction in cell viability by MTT assay; format: functional, cell-based; summary of the method: as §2
SMMC-7721 = test: Cytotoxicity against human SMMC-7721 cells assessed as reduction in cell viability by MTT assay; format: functional, cell-based; summary of the method: as §2
Hep 3B2 = test: Cytotoxicity against human Hep3B cells assessed as reduction in cell viability by MTT assay; format: functional, cell-based; summary of the method: as §2
[6] = Inhibition of full length human Akt1 […] mutant using GRPRTSSFAEGKK as substrate incubated for 40 mins by scintillation counting method
Summary of the method: (§4)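 Eurofins KinaseProfiler enzymatic assay on human Akt isoforms. IC50 values are the mean of at least three independent replicates ± standard deviation.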

Huh-7 [7] = test: Induction of autophagy flux arrest in human Huh-7 cells assessed as reduction in LAMP1 by immunofluorescence staining based assay; format: functional, cell-based; summary of the method: as §3
[8] = biological target: RAC-gamma serine/threonine-protein kinase (Homo sapiens, UniProt Q9Y243, S472D); test: Inhibition of full length human Akt3 S472D mutant using GRPRTSSFAEGKK as substrate incubated for 40 mins by scintillation counting method; summary of the method: as §4
Sequence of RAC-gamma serine/threonine-protein kinase (Q9Y243 2-479 S472D limits assumed): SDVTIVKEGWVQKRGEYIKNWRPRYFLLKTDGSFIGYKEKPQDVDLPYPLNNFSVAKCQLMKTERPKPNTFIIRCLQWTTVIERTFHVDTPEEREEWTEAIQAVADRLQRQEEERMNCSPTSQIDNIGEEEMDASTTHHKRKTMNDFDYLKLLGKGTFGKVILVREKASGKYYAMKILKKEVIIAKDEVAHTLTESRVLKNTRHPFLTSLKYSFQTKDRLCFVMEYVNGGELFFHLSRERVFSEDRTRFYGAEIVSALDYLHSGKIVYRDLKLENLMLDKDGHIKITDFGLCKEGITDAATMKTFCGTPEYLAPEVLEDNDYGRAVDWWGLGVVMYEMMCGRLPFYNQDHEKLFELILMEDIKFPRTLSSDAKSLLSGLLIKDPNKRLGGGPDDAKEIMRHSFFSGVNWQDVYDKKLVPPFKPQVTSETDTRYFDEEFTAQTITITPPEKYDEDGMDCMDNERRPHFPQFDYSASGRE

Activity [1]	Activity [2]	Activity [3]	Activity (Homo sapiens)	IC50 [6]	IC50 [8]	SMILES	IC50 (Huh-7 [4])	Activity (Huh-7 [5])	IC50 (HepG2)	IC50 (SMMC-7721)	IC50 (Hep 3B2)	Activity (Huh-7 [7])
90%	73%	73%	78%			Cc1ccc(C(CNC(C)C)C(=O)N2CCN(c3ncnc4sc5c(c34)CCN(C)C5)CC2)cc1 (stereo not given)						
81%	93%	84%	81%			CCCCNCC(C(=O)N1CCN(c2ncnc3sc4c(c23)CCN(C)C4)CC1)c1ccc(Cl)cc1 (stereo not given)						
45%	57%	19%	11%			CC(C)NCC(C(=O)N1CCN(c2ncnc3sc4c(c23)CCC4)CC1)c1ccc(Cl)cc1 (stereo not given)						
87%	82%	71%	73%			CCN1CCc2c(sc3ncnc(N4CCN(C(=O)C(CNC(C)C)c5ccc(Cl)cc5)CC4)c23)C1 (stereo not given)						
				19 nM		CC(C)NC[C@@H](C(=O)N1CCN(c2ncnc3c2[C@H](C)C[C@H]3O)CC1)c1ccc(Cl)cc1 [IPATASERTIB]	167 nM	Active	268 nM	661 nM	389 nM	Active
23%	67%	20%	1%	39 nM	95 nM	CC(C)NCC(C(=O)N1CCN(c2ncnc3sc4c(c23)CCC4)CC1)c1ccc(Br)cc1 (stereo not given)	112 nM		202 nM	521 nM	228 nM	
86%	83%	76%	96%			CC(C)NCC(C(=O)N1CCN(c2ncnc3sc4c(c23)CCN(C)C4)CC1)c1ccccc1Cl (stereo not given)						
80%	95%	87%	86%			CC(C)NCC(C(=O)N1CCN(c2ncnc3sc4c(c23)CCN(C(=O)N(C)C)C4)CC1)c1ccc(Cl)cc1 (stereo not given)						
29%	51%	11%	1%	51 nM	45 nM	O=C(C(CNC1CCCCC1)c1ccc(Cl)cc1)N1CCN(c2ncnc3sc4c(c23)CCC4)CC1 (stereo not given)	159 nM		386 nM	978 nM	294 nM	
95%	88%	69%	84%			CN1CCc2c(sc3ncnc(N4CCN(C(=O)C(CNC5CCCCC5)c5ccc(Cl)cc5)CC4)c23)C1 (stereo not given)						
92%	71%	70%	77%			CC(C)NCC(C(=O)N1CCN(c2ncnc3sc4c(c23)CCN(C2CC2)C4)CC1)c1ccc(Cl)cc1 (stereo not given)						
84%	81%	78%	76%			CC(C)NCC(C(=O)N1CCN(c2ncnc3sc4c(c23)CCN(C(C)C)C4)CC1)c1ccc(Cl)cc1 (stereo not given)						
97%	111%	87%	88%			CC(C)NCC(C(=O)N1CCN(c2ncnc3sc4c(c23)CCN(C)C4)CC1)c1ccc(F)cc1 (stereo not given)						
66%	86%	42%	18%			COc1ccc(C(CNC(C)C)C(=O)N2CCN(c3ncnc4sc5c(c34)CCC5)CC2)cc1 (stereo not given)						
80%	77%	71%	71%			CC(C)NCC(C(=O)N1CCN(c2ncnc3sc4c(c23)CCN(Cc2ccccc2)C4)CC1)c1ccc(Cl)cc1 (stereo not given)						
82%	81%	76%	82%			CN1CCc2c(sc3ncnc(N4CCN(C(=O)C(CNC5CCCC5)c5ccc(Cl)cc5)CC4)c23)C1 (stereo not given)						
78%	81%	77%	78%			CC(C)NCC(C(=O)N1CCN(c2ncnc3sc4c(c23)CCOC4)CC1)c1ccc(Cl)cc1 (stereo not given)						
88%	86%	72%	69%			CC(C)NCC(C(=O)N1CCN(c2ncnc3sc4c(c23)CCN(C)C4)CC1)c1ccc(Br)cc1 (stereo not given)						
78%	72%	63%	55%			CC(C)NCC(C(=O)N1CCN(c2ncnc3sc4c(c23)CCCC4)CC1)c1ccc(Cl)cc1 (stereo not given)						
95%	101%	92%	88%			CC(C)NCC(C(=O)N1CCN(c2ncnc3sc4c(c23)CCC4)CC1)c1ccccc1Cl (stereo not given)						
95%	78%	76%	81%			COc1ccc(C(CNC(C)C)C(=O)N2CCN(c3ncnc4sc5c(c34)CCN(C)C5)CC2)cc1 (stereo not given)						
31%	58%	21%	1%	125 nM	101 nM	CCNCC(C(=O)N1CCN(c2ncnc3sc4c(c23)CCC4)CC1)c1ccc(Cl)cc1 (stereo not given)	283 nM		580 nM	1250 nM	541 nM	
77%	104%	45%	26%			CC(C)NCC(C(=O)N1CCN(c2ncnc3sc4c(c23)CCC4)CC1)c1ccc(F)cc1 (stereo not given)						
91%	107%	74%	95%			CCNCC(C(=O)N1CCN(c2ncnc3sc4c(c23)CCN(C)C4)CC1)c1ccc(Cl)cc1 (stereo not given)						
88%	89%	79%	75%			CCCN1CCc2c(sc3ncnc(N4CCN(C(=O)C(CNC(C)C)c5ccc(Cl)cc5)CC4)c23)C1 (stereo not given)						
37%	56%	15%	1%	166 nM	137 nM	CCCCNCC(C(=O)N1CCN(c2ncnc3sc4c(c23)CCC4)CC1)c1ccc(Cl)cc1 (stereo not given)	367 nM		914 nM	1350 nM	833 nM	
72%	91%	69%	50%			CC(C)NCC(C(=O)N1CCN(c2ncnc3sc4c(c23)CCN(C)C4)CC1)c1ccc(Cl)cc1 (stereo not given)						
